Legend:
Rattus norvegicus [1] = species on record: Rattus norvegicus; test: Compound was evaluated for its analgesic activity by Randall-Selitto test in comparison with that of Aspirine; assay type: functional
Summary of the method: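 Randall–Selitto pain threshold, measured on the inflamed right hind paw of male Wistar rats (170–200 g), 10 per dose. Edema was induced with 0.1 mL of 20% yeast suspension in saline. Oral dosing in 0.5% methocel (10 mL/kg), highest dose one-fifth of LD50, then scaling down through 100, 50, 20, 10, 5 and 2 mg/kg. Threshold read before dosing, then hourly for 6 h. Potency expressed relative to aspirin = 1.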

Rattus norvegicus [2] = test: Antiinflammatory activity measured as the percentage inhibition of edema in carrageenan induced rat paw after peroral administration of 200 mg/kg of compound; assay type: functional; settings: route oral
Summary of the method: (§1)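 Female Wistar rats (120–150 g), 10 per dose, dosed orally with an aqueous suspension in 0.5% methocel (10 mL/kg) 1 h before 0.05 mL of 1% carrageenin in saline was injected into the right hind paw aponeurosis. Paw volume was read plethysmographically at injection and 4 h later. Inhibition is given relative to vehicle controls. Screening dose 200 mg/kg; 100 mg/kg was tested when inhibition exceeded 30%. Student's t test.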

Rattus norvegicus [3] = species on record: Rattus norvegicus; test: Compound was evaluated for its gastroulcerogenic effect with respect to treated and control groups. Treated and control groups are not statistically different when the index is <1; P<0.05.; assay type: functional
Rattus norvegicus [4] = test: Compound was evaluated for its antiinflammatory activity in the cotton pellet induced granuloma(CPG) in normal rats at the dose 200 mg/kg p.o.; assay type: functional; settings: route oral
Summary of the method: (§2)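 Male Wistar rats (150–180 g), 7 per group. Two sterile 50 mg cotton pellets were implanted subcutaneously in the interscapular region under ether. Oral dosing in 0.5% methocel (10 mL/kg) daily for 6 days, starting 6 h after surgery. Animals were killed 24 h after the last dose; pellets with granuloma were dried 24 h at 80 °C. Percent inhibition versus vehicle controls.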

Rattus norvegicus [5] = species on record: Rattus norvegicus; test: Compound was evaluated for its antipyretic activity by antipyresis effect in comparison with that of Aspirin.; assay type: functional
Summary of the method: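 Male Sprague-Dawley rats (120–150 g), 6 per dose, starved 18 h and kept at 24 °C; rats above 38 °C were excluded. Fever was induced by subcutaneous 1 mL of filtered 5% peptone preincubated 48 h at 37 °C. Oral doses as in the analgesic test (top dose one-fifth of LD50, stepping down). Rectal thermocouple readings from 4 h after injection, then hourly for 4 h. Activity relative to aspirin = 1.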

Rattus norvegicus [6] = test: Antiinflammatory activity was measured as the percentage inhibition of edema in carrageenan induced rat paw after peroral administration of 100 mg/kg of compound; assay type: functional; settings: route oral; summary of the method: as §1
Rattus norvegicus [7] = test: Compound was evaluated for its gastroulcerogenic effect in rats at a peroral dose of 200 mg/kg, P<0.05.; assay type: functional; settings: route oral
Rattus norvegicus [8] = test: Compound was evaluated for its antiinflammatory activity in the cotton pellet induced granuloma(CPG) in normal rats at the dose 3 mg/kg p.o.; settings: po, read-out: Inhibition
Rattus norvegicus [9] = test: Compound was evaluated for its antiinflammatory activity by adjuvant-induced polyarthritis test in rats at a dosage of 1 mg/kg administered orally; assay type: functional; settings: route oral
Summary of the method: (§3)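 Female Wistar rats (130–150 g), 8 per dose. Killed Mycobacterium butyricum (0.6 mg in 0.1 mL mineral oil) was injected into the right hind plantar aponeurosis. Oral dosing in 0.5% methocel, once daily, curative scheme from day 14 to day 27. Read-outs: percent change in hind-paw volume versus controls; Newbould 0–4 lesion scores for front paws, tail and ears; plasma inflammation units by nephelometric turbidity before and after 30 min at 56 °C on day 27.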

Rattus norvegicus [10] = test: (§4) Compound was evaluated for its antiinflammatory activity by adjuvant-induced polyarthritis test in rats at a dosage of 100 mg/kg administered orally; assay type: functional; set-up: unit not given beside the values; settings: route oral; summary of the method: as §3
Rattus norvegicus [11] = test: as §4; assay type: functional; settings: route oral; summary of the method: as §3
Rattus norvegicus [12] = test: Compound was evaluated for its antiinflammatory activity by adjuvant-induced polyarthritis test in rats at a dosage of 50 mg/kg administered orally; assay type: functional; settings: route oral; summary of the method: as §3
Rattus norvegicus [13] = test: Compound was evaluated for its antiinflammatory activity in the cotton pellet induced granuloma(CPG) in normal rats at the dose 50 mg/kg p.o.; assay type: functional; settings: route oral; summary of the method: as §2
Rattus norvegicus [14] = test: Compound was evaluated for its antiinflammatory activity in the cotton pellet induced granuloma(CPG) in normal rats at the dose 100 mg/kg p.o.; assay type: functional; settings: route oral; summary of the method: as §2
Rattus norvegicus [15] = test: Compound was evaluated for its gastroulcerogenic effect in rats at a peroral dose of 200 mg/kg; assay type: functional; settings: route oral

Compound: Cn1c(-c2ccccc2)nc2c3ccccc3ccc21
- Activity (Rattus norvegicus [1]): 0.9
- inhibition in vivo at 200 mg/kg (Rattus norvegicus [2]): 42%
- Ulcerogenic index (Rattus norvegicus [3]): 0.33
- inhibition in vivo at 200 mg/kg (Rattus norvegicus [4]): 24%
- Activity (Rattus norvegicus [5]): 9.1
- inhibition in vivo at 100 mg/kg (Rattus norvegicus [6]): 37%

Compound: Cn1c(-c2cccc(Cl)c2)nc2c3ccccc3ccc21
- inhibition in vivo at 200 mg/kg (Rattus norvegicus [2]): 7%

Compound: COc1ccc2c(c1)c(CC(=O)O)c(C)n2C(=O)c1ccc(Cl)cc1 [INDOMETHACIN]
- Activity (Rattus norvegicus [1]): 34
- Activity (Rattus norvegicus [5]): 15.4
- Ulcerogenic index (Rattus norvegicus [7]): 1.5
- inhibition in vivo at 3 mg/kg (Rattus norvegicus [8]): 41%
- Arthritis scores (Rattus norvegicus [9]): 65
- Inflammation units (Rattus norvegicus [9]): 82
- Mean volume of hind paws (Rattus norvegicus [9]): 52

Compound: COc1ccc(-c2nc3c4ccccc4ccc3n2C(C)(C)C)cc1
- inhibition in vivo at 200 mg/kg (Rattus norvegicus [2]): 19%

Compound: COc1ccc(-c2nc3c4ccccc4ccc3n2C(C)C)cc1 [TOMOXIPROLE]
- Activity (Rattus norvegicus [1]): 2.2
- inhibition in vivo at 200 mg/kg (Rattus norvegicus [2]): 48%
- Mean volume of hind paws (Rattus norvegicus [10]): 43
- Arthritis scores (Rattus norvegicus [11]): 77
- Inflammation units (Rattus norvegicus [11]): 93
- inhibition in vivo at 200 mg/kg (Rattus norvegicus [4]): 45%
- Activity (Rattus norvegicus [5]): 0.7
- inhibition in vivo at 100 mg/kg (Rattus norvegicus [6]): 45%

Compound: Cn1c(-c2ccc(Cl)cc2)nc2c3ccccc3ccc21
- inhibition in vivo at 200 mg/kg (Rattus norvegicus [2]): 21%

Compound: Cn1c(-c2ccccc2O)nc2c3ccccc3ccc21
- inhibition in vivo at 200 mg/kg (Rattus norvegicus [2]): 1%

Compound: CCC(CC)n1c(-c2ccc(OC)cc2)nc2c3ccccc3ccc21
- inhibition in vivo at 200 mg/kg (Rattus norvegicus [2]): 11%

Compound: COc1cccc(-c2nc3c4ccccc4ccc3n2C)c1
- inhibition in vivo at 200 mg/kg (Rattus norvegicus [2]): 21%

Compound: CCCCC1C(=O)N(c2ccccc2)N(c2ccccc2)C1=O [PHENYLBUTAZONE]
- Activity (Rattus norvegicus [1]): 6.5
- Arthritis scores (Rattus norvegicus [12]): 58
- Inflammation units (Rattus norvegicus [12]): 68
- Mean volume of hind paws (Rattus norvegicus [12]): 45
- Activity (Rattus norvegicus [5]): 4
- Ulcerogenic index (Rattus norvegicus [7]): 1.4
- inhibition in vivo at 50 mg/kg (Rattus norvegicus [13]): 38%

Compound: Cn1c(-c2ccc3c(c2)OCO3)nc2c3ccccc3ccc21
- inhibition in vivo at 200 mg/kg (Rattus norvegicus [2]): 28%

Compound: COc1ccc(-c2nc3c(ccc4ccccc43)[nH]2)cc1
- inhibition in vivo at 200 mg/kg (Rattus norvegicus [2]): 10%

Compound: CC(=O)Oc1ccc(-c2nc3c4ccccc4ccc3n2C)cc1
- inhibition in vivo at 200 mg/kg (Rattus norvegicus [2]): 8%

Compound: CCCn1c(-c2ccc(OC)cc2)nc2c3ccccc3ccc21
- inhibition in vivo at 200 mg/kg (Rattus norvegicus [2]): 20%

Compound: CNc1ccc(-c2nc3c4ccccc4ccc3n2C)cc1
- inhibition in vivo at 200 mg/kg (Rattus norvegicus [2]): 59%
- Ulcerogenic index (Rattus norvegicus [7]): 0.16
- inhibition in vivo at 100 mg/kg (Rattus norvegicus [14]): 33%
- inhibition in vivo at 100 mg/kg (Rattus norvegicus [6]): 47%

Compound: COc1ccc(-c2nc3c4ccccc4ccc3n2C)cc1C
- inhibition in vivo at 200 mg/kg (Rattus norvegicus [2]): 35%
- inhibition in vivo at 100 mg/kg (Rattus norvegicus [6]): 24%

Compound: Cc1cc(-c2nc3c4ccccc4ccc3n2C)cc(C)c1N(C)C
- inhibition in vivo at 200 mg/kg (Rattus norvegicus [2]): 14%

Compound: C=C(C)n1c(-c2ccc(OC)cc2)nc2c3ccccc3ccc21
- inhibition in vivo at 200 mg/kg (Rattus norvegicus [2]): 58%
- Mean volume of hind paws (Rattus norvegicus [10]): 38
- Arthritis scores (Rattus norvegicus [11]): 70
- Inflammation units (Rattus norvegicus [11]): 68
- inhibition in vivo at 100 mg/kg (Rattus norvegicus [6]): 54%

Compound: Cc1cc(-c2nc3c4ccccc4ccc3n2C)ccc1N(C)C
- Activity (Rattus norvegicus [1]): 2.8
- inhibition in vivo at 200 mg/kg (Rattus norvegicus [2]): 69%
- Mean volume of hind paws (Rattus norvegicus [10]): 42
- Arthritis scores (Rattus norvegicus [11]): 69
- Inflammation units (Rattus norvegicus [11]): 84
- Activity (Rattus norvegicus [5]): 10.5
- Ulcerogenic index (Rattus norvegicus [15]): 0.21
- inhibition in vivo at 100 mg/kg (Rattus norvegicus [14]): 38%
- inhibition in vivo at 100 mg/kg (Rattus norvegicus [6]): 64%

Compound: Cn1c(-c2ccc[nH]2)nc2c3ccccc3ccc21
- inhibition in vivo at 200 mg/kg (Rattus norvegicus [2]): 1%

Compound: Cl.Cn1c(-c2ccccn2)nc2c3ccccc3ccc21
- inhibition in vivo at 200 mg/kg (Rattus norvegicus [2]): 24%
